From ChEMBL document CHEMBL1132202, “2-Amino-3-substituted-6-[(E)-1-phenyl-2-(N-methylcarbamoyl)vinyl]imid azo[1,2-a]pyridines as a novel class of inhibitors of human rhinovirus: stereospecific synthesis and antiviral activity” (J Med Chem, 1999)
Values after ≈ are worked out from the molar mass of the structure shown.

Key:
[1] = Compound was measured for inhibition on Human Rhinovirus-14 by using PRA assay (Antiviral activity); format: functional, Human rhinovirus sp.
Method in brief: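 H-HeLa cells grown in 60-mm dishes at 37 °C in MEM with 10% newborn calf serum and 1% nonessential amino acids. Overlay contained varied compound concentrations. Incubated 35 °C for 48 h, fixed with 10% formalin, stained with 0.5% crystal violet, plaques counted. Duplicate wells averaged vs DMSO controls. IC50 (50% plaque inhibition) by Reed-Muench from linear region of the curve.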

[2] = Compound was evaluated for cellular toxicity in on Human Rhinovirus-14 by using CPE/XTT assay (cytopathic effect assay); details: human rhinovirus sp.; read-out: TC50 (the source's name)
Method in brief: (§1)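 CPE assay run per an earlier protocol, except that surviving host cells were quantified with XTT as substrate rather than crystal violet staining. The same assay gave the cellular toxicity TC50. Control samples without drug received 0.1% DMSO.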

[3] = Compound was measured for inhibition on Human Rhinovirus-14 by using CPE/XTT assay (Antiviral activity); format: functional, Human rhinovirus sp.; method in brief: as §1
[4] = Ratio of TC50 value to the IC50 value measured on rhinovirus-14 by using CPE/XTT assay.; format: functional
Method in brief: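 Cytopathic-effect assay run per an earlier method, except that surviving host cells were quantified by XTT reduction instead of crystal violet staining. General cellular toxicity was taken as TC50, and the ratio was TC50 divided by IC50. No-drug controls received 0.1% DMSO.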

| Structure (SMILES) | IC50 [1] | CC50 [2] | IC50 [3] | TC50/IC50 [4] |
| --- | --- | --- | --- | --- |
| CNC(=O)/C=C(\c1ccccc1)c1ccc2nc(N)c(SC(C)C)n2c1 | 0.17 µg/mL (≈ 0.464 µM) | 10 µg/mL (≈ 27.3 µM) | 0.21 µg/mL (≈ 0.573 µM) | 48 |
| CNC(=O)/C=C(\c1ccccc1)c1ccc2nc(N)c(I)n2c1 | > 3.2 µg/mL | – | – | – |
| CNC(=O)/C=C(\c1ccccc1)c1ccc2nc(N)cn2c1 | > 10 µg/mL | – | – | – |
| CNC(=O)/C=C(\c1ccccc1)c1ccc2nc(N)c(-c3ccc(F)cc3C(F)(F)F)n2c1 | 0.44 µg/mL (≈ 0.968 µM) | > 10 µg/mL | 0.48 µg/mL (≈ 1.06 µM) | >21 |
| CNC(=O)/C=C(\c1ccccc1)c1ccc2nc(N)c(S(=O)(=O)C(C)C)n2c1 | 0.64 µg/mL (≈ 1.61 µM) | – | – | – |
| CNC(=O)/C=C(\c1ccccc1)c1ccc2nc(N)c(-c3cc(F)ccc3F)n2c1 | 0.18 µg/mL (≈ 0.445 µM) | 4.87 µg/mL (≈ 12 µM) | 0.16 µg/mL (≈ 0.396 µM) | 30 |
| CNC(=O)/C=C(\c1ccccc1)c1ccc2nc(N)c(-c3ccccc3)n2c1 | 0.27 µg/mL (≈ 0.733 µM) | 5.03 µg/mL (≈ 13.7 µM) | 0.3 µg/mL (≈ 0.814 µM) | 17 |
| CNC(=O)/C=C(\c1ccccc1)c1ccc2nc(N)c(-c3ccc(F)c(F)c3F)n2c1 | 0.17 µg/mL (≈ 0.402 µM) | 6.98 µg/mL (≈ 16.5 µM) | 0.21 µg/mL (≈ 0.497 µM) | 33 |
